Data: ChEMBL document CHEMBL5260840 (J Med Chem, 2019)

How the values were obtained:
Type in all cases: cell-based
[1] = target: T1, von Hippel-Lindau disease tumor suppressor/Bromodomain-containing protein 7 (Homo sapiens) (UniProt Q9NPI1+P40337); assay: PROTAC activity at VHL/BRD7 in human Ri-1 cells assessed as remaining BRD7 protein level at 10 nM incubated for 2 hrs by Western blot analysis relative to control
[2] = target: T1, von Hippel-Lindau disease tumor suppressor/Bromodomain-containing protein 7 (Homo sapiens); assay: PROTAC activity at VHL/BRD7 in human Ri-1 cells assessed as remaining BRD7 protein level at 10 nM incubated for 8 hrs by Western blot analysis relative to control
Procedure, shortened: (§1)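 Ri-1 cells exposed to compound for the stated time before harvest; BRD9, BRD7 and β-actin measured by Western blot, band intensities quantified and set against DMSO-treated control.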

[3] = target: T2, von Hippel-Lindau disease tumor suppressor/Bromodomain-containing protein 9 (Homo sapiens) (UniProt Q9H8M2+P40337); assay: PROTAC activity at VHL/BRD9 in human Ri-1 cells assessed as remaining BRD9 protein level at 1 nM incubated for 8 hrs by Western blot analysis relative to control; procedure, shortened: as §1
[4] = target: T2, von Hippel-Lindau disease tumor suppressor/Bromodomain-containing protein 9 (Homo sapiens); assay: PROTAC activity at VHL/BRD9 in human Ri-1 cells assessed as remaining BRD9 protein level at 100 nM incubated for 8 hrs by Western blot analysis relative to control; procedure, shortened: as §1
[5] = target: T1, von Hippel-Lindau disease tumor suppressor/Bromodomain-containing protein 7 (Homo sapiens); assay: PROTAC activity at VHL/BRD7 in human HeLa cells assessed as remaining BRD7 protein level at 1 uM incubated for 4 hrs by Western blot analysis relative to control
[6] = target: T2, von Hippel-Lindau disease tumor suppressor/Bromodomain-containing protein 9 (Homo sapiens); assay: PROTAC activity at VHL/BRD9 in human Ri-1 cells assessed as remaining BRD9 protein level at 10000 nM incubated for 2 hrs by Western blot analysis relative to control; procedure, shortened: as §1
[7] = target: T2, von Hippel-Lindau disease tumor suppressor/Bromodomain-containing protein 9 (Homo sapiens); assay: PROTAC activity at VHL/BRD9 in human Ri-1 cells assessed as remaining BRD9 protein level at 0.1 nM incubated for 8 hrs by Western blot analysis relative to control; procedure, shortened: as §1
[8] = target: T1, von Hippel-Lindau disease tumor suppressor/Bromodomain-containing protein 7 (Homo sapiens); assay: PROTAC activity at VHL/BRD7 in human Ri-1 cells assessed as remaining BRD7 protein level at 100 nM incubated for 2 hrs by Western blot analysis relative to control; procedure, shortened: as §1
[9] = target: T2, von Hippel-Lindau disease tumor suppressor/Bromodomain-containing protein 9 (Homo sapiens); assay: PROTAC activity at VHL/BRD9 in human Ri-1 cells assessed as remaining BRD9 protein level at 10 nM incubated for 8 hrs by Western blot analysis relative to control; procedure, shortened: as §1
[10] = target: T2, von Hippel-Lindau disease tumor suppressor/Bromodomain-containing protein 9 (Homo sapiens); assay: PROTAC activity at VHL/BRD9 in human Ri-1 cells assessed as remaining BRD9 protein level at 1 uM incubated for 2 hrs by Western blot analysis relative to control; procedure, shortened: as §1
[11] = target: T2, von Hippel-Lindau disease tumor suppressor/Bromodomain-containing protein 9 (Homo sapiens); assay: PROTAC activity at VHL/BRD9 in human Ri-1 cells assessed as remaining BRD9 protein level at 1 uM incubated for 8 hrs by Western blot analysis relative to control; procedure, shortened: as §1
[12] = target: T2, von Hippel-Lindau disease tumor suppressor/Bromodomain-containing protein 9 (Homo sapiens); assay: PROTAC activity at VHL/BRD9 in human Ri-1 cells assessed as remaining BRD9 protein level at 1 nM incubated for 2 hrs by Western blot analysis relative to control; procedure, shortened: as §1
[13] = target: T2, von Hippel-Lindau disease tumor suppressor/Bromodomain-containing protein 9 (Homo sapiens); assay: PROTAC activity at VHL/BRD9 in human Ri-1 cells assessed as remaining BRD9 protein level at 10 nM incubated for 2 hrs by Western blot analysis relative to control; procedure, shortened: as §1
[14] = target: T1, von Hippel-Lindau disease tumor suppressor/Bromodomain-containing protein 7 (Homo sapiens); assay: PROTAC activity at VHL/BRD7 in human Ri-1 cells assessed as remaining BRD7 protein level at 1 uM incubated for 2 hrs by Western blot analysis relative to control
[15] = target: T1, von Hippel-Lindau disease tumor suppressor/Bromodomain-containing protein 7 (Homo sapiens); assay: PROTAC activity at VHL/BRD7 in human Ri-1 cells assessed as remaining BRD7 protein level at 1 nM incubated for 8 hrs by Western blot analysis relative to control
[16] = target: T1, von Hippel-Lindau disease tumor suppressor/Bromodomain-containing protein 7 (Homo sapiens); assay: PROTAC activity at VHL/BRD7 in human Ri-1 cells assessed as remaining BRD7 protein level at 10000 nM incubated for 2 hrs by Western blot analysis relative to control; procedure, shortened: as §1
[17] = target: T1, von Hippel-Lindau disease tumor suppressor/Bromodomain-containing protein 7 (Homo sapiens); assay: PROTAC activity at VHL/BRD7 in human Ri-1 cells assessed as remaining BRD7 protein level at 100 nM incubated for 8 hrs by Western blot analysis relative to control; procedure, shortened: as §1
[18] = target: T1, von Hippel-Lindau disease tumor suppressor/Bromodomain-containing protein 7 (Homo sapiens); assay: PROTAC activity at VHL/BRD7 in human Ri-1 cells assessed as remaining BRD7 protein level at 1 nM incubated for 2 hrs by Western blot analysis relative to control
[19] = target: T1, von Hippel-Lindau disease tumor suppressor/Bromodomain-containing protein 7 (Homo sapiens); assay: PROTAC activity at VHL/BRD7 in human Ri-1 cells assessed as remaining BRD7 protein level at 0.1 nM incubated for 8 hrs by Western blot analysis relative to control
[20] = target: T1, von Hippel-Lindau disease tumor suppressor/Bromodomain-containing protein 7 (Homo sapiens); assay: PROTAC activity at VHL/BRD7 in human Ri-1 cells assessed as remaining BRD7 protein level at 1 uM incubated for 8 hrs by Western blot analysis relative to control
[21] = target: T2, von Hippel-Lindau disease tumor suppressor/Bromodomain-containing protein 9 (Homo sapiens); assay: PROTAC activity at VHL/BRD9 in human Ri-1 cells assessed as remaining BRD9 protein level at 100 nM incubated for 2 hrs by Western blot analysis relative to control; procedure, shortened: as §1
[22] = target: T3, DDB1- and CUL4-associated factor 15/Bromodomain-containing protein 7 (Homo sapiens) (UniProt Q9NPI1+Q66K64); assay: PROTAC activity at DCAF15/BRD7 in human HeLa cells assessed as remaining BRD7 protein level at 1 uM incubated for 16 hrs by Western blot analysis relative to control
[23] = target: T4, DDB1- and CUL4-associated factor 15/Bromodomain-containing protein 9 (Homo sapiens) (UniProt Q9H8M2+Q66K64); assay: PROTAC activity at DCAF15/BRD9 in human HeLa cells assessed as remaining BRD9 protein level at 1 uM incubated for 4 hrs by Western blot analysis relative to control
[24] = target: T4, DDB1- and CUL4-associated factor 15/Bromodomain-containing protein 9 (Homo sapiens); assay: PROTAC activity at DCAF15/BRD9 in human HeLa cells assessed as remaining BRD9 protein level at 1 uM incubated for 16 hrs by Western blot analysis relative to control
[25] = target: T3, DDB1- and CUL4-associated factor 15/Bromodomain-containing protein 7 (Homo sapiens); assay: PROTAC activity at DCAF15/BRD7 in human HeLa cells assessed as remaining BRD7 protein level at 1 uM incubated for 4 hrs by Western blot analysis relative to control

T1 sequence (P40337 whole entry, looked up): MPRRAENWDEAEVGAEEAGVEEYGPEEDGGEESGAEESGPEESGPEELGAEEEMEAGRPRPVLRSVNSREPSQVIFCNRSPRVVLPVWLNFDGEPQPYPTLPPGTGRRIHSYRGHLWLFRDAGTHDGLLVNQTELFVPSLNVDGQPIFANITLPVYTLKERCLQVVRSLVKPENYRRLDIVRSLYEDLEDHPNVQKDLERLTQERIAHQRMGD
T1 sequence (Q9NPI1 whole entry, looked up): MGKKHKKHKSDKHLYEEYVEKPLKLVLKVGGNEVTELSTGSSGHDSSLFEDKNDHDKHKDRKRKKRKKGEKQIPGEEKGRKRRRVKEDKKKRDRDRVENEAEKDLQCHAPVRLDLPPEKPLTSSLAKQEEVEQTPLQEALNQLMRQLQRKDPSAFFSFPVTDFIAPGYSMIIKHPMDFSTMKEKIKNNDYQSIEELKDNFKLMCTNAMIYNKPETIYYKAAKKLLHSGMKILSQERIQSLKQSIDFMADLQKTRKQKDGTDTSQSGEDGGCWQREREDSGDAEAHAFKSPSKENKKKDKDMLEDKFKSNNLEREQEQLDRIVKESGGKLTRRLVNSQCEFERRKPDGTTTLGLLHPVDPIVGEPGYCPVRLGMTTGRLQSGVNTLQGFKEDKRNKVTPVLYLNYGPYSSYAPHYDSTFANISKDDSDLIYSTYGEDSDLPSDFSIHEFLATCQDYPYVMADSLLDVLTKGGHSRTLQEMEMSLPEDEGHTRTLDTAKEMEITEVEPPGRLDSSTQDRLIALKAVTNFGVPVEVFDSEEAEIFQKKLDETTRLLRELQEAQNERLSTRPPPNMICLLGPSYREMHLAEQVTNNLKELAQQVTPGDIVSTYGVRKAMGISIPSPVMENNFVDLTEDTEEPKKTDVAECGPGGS
T2 sequence (P40337 whole entry, looked up): as the sequence (P40337 whole entry, looked up) above
T2 sequence (Q9H8M2 whole entry, looked up): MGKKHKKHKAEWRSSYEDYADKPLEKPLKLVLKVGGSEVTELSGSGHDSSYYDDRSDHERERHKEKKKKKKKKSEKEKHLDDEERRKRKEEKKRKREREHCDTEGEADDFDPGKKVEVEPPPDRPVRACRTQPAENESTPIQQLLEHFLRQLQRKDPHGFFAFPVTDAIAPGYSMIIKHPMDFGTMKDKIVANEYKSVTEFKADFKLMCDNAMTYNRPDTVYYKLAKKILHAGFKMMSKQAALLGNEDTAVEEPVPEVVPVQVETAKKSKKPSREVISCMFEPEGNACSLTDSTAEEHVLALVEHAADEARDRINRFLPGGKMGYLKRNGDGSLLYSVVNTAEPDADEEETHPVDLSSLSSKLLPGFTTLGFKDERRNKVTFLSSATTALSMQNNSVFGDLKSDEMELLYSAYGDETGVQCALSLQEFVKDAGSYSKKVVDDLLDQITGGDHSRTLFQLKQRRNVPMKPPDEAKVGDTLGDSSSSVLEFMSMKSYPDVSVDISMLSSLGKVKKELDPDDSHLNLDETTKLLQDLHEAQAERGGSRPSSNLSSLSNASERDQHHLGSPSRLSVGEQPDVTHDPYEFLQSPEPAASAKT
T3 sequence (Q66K64 whole entry, looked up): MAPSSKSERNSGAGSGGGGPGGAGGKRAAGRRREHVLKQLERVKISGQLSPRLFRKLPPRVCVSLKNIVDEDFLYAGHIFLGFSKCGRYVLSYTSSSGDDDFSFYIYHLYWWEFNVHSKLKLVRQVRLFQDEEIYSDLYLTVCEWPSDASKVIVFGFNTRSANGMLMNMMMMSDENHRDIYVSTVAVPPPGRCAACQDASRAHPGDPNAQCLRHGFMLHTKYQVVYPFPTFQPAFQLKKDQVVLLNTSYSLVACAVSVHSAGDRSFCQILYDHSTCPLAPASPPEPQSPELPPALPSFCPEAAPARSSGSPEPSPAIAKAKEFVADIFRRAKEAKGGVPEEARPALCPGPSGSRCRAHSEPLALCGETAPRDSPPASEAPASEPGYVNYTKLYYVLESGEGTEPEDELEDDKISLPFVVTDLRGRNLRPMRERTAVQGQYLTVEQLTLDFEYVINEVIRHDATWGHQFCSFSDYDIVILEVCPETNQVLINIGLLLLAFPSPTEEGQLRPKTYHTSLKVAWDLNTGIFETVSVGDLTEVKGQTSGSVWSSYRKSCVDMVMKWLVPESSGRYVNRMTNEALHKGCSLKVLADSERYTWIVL
T3 sequence (Q9NPI1 whole entry, looked up): as the sequence (Q9NPI1 whole entry, looked up) above
T4 sequence (Q66K64 whole entry, looked up): as the sequence (Q66K64 whole entry, looked up) above
T4 sequence (Q9H8M2 whole entry, looked up): as the sequence (Q9H8M2 whole entry, looked up) above

For `COc1cc(-c2cn(C)c(=O)c3cnccc23)cc(OC)c1CN1CCN(CCOCCOc2cc(-c3scnc3C)ccc2CNC(=O)[C@@H]2C[C@@H](O)CN2C(=O)[C@@H](NC(=O)C2(F)CC2)C(C)(C)C)CC1`, the Activity [1] was 123%, the Activity [2] was 155% and the Activity [3] was 109%. The Activity [4] was 63%, the Activity [5] was 8% and the Activity [6] was 66%. For the same molecule, the Activity [7] was 117%, the Activity [8] was 75% and the Activity [9] was 103%. The Activity [10] was 44%, the Activity [11] was 6% and the Activity [12] was 110%. For the same molecule, the Activity [13] was 113%, the Activity [14] was 63% and the Activity [15] was 155%. For the same molecule, the Activity [16] was 33%, the Activity [17] was 152% and the Activity [18] was 101%. For the same molecule, the Activity [19] was 155%, the Activity [20] was 8% and the Activity [21] was 50%.

`COc1cc(-c2cn(C)c(=O)c3cnccc23)cc(OC)c1CN1CCN(CCOCCOCCOCCOCC(=O)NCc2ccc(S(=O)(=O)Nc3cccc4c(Cl)c[nH]c34)cc2)CC1` gave an Activity [22] of 86%, an Activity [23] of 126% and an Activity [24] of 86%. The Activity [25] was 81%.
